From PubChem BioAssay AID2646 (Broad Institute, 2010) come the findings set out here.

In the assay the test system is human washed platelets, cAMP competitive ELISA, 5 min. Kind of assay: cAMP induction in washed human platelets – cell-based, competitive ELISA, PGE1 reference, single compound, counter-screen for platelet activation inhibitor project, confirmation (AID 2646). The conditions noted are these: at 10 µM; hits give high values. In a few lines:
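Test system: washed human donor platelets; benchmarks: PGE1 1 µM high, DMSO 0.3% neutral; signal: competitive cAMP ELISA of platelet lysates, optical density; doses: 10 µM compound, single concentration; medium: lysis in 0.1 M HCl with 0.5% Triton X-100; timing: 5 min platelet exposure to compound or control; replication: duplicate samples per compound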

Calls of active or inactive are those of the source.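 How the source made its calls: active means mean cAMP rise at 10 µM above half of the positive control's rise; inactive means the rest.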

Consider `CCCC(=O)Nc1cccc(NC(=O)c2ccccc2Br)c1`, for which the cAMP elevation, % of PGE1 was 43.9% (inactive).
